Measured values reported in ChEMBL document CHEMBL4689842, “EUbOPEN Chemogenomics Library wave 1” (2021).

What was measured:
Fibroblast = assay: Incucyte cell viability with human fibroblast; assay type: toxicity, cell-based; conditions: 10 µM, compound concentration 10 uM; further: filed as whole numbers so only -1 and 0 and 1 occur
U2OS = assay: Multiplex assay against U2OS; assay type: toxicity, cell-based; conditions: human
Procedure, shortened: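 Live cells were stained at seeding with Hoechst33342, BioTracker Green Microtubule Cytoskeleton Dye, MitoTracker Red and Annexin V Alexa Fluor 680, then imaged on a CQ1 microscope at 37°C and 5% CO2 after compound addition. CellPathfinder machine-learning gating split cells into Hoechst high-intensity objects or normal cells. Normal cells were split into healthy, pyknosed or fragmented nuclei, and pyknosed cells into mitotic or apoptotic. Tubulin, mitochondrial-mass and membrane-permeability phenotypes are per cents of healthy-nucleus cells.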

[1] = 0 h, replicate number 1, timepoint 0 hours
[2] = 0 h, replicate number 2, timepoint 0 hours
[3] = 6 h, replicate number 1, timepoint 6 hours
[4] = 12 h, replicate number 1, timepoint 12 hours
[5] = 18 h, replicate number 1, timepoint 18 hours
[6] = 24 h, replicate number 1, timepoint 24 hours
[7] = 12 h, 1 µM, compound concentration 1 uM, replicate 1
[8] = 12 h, 1 µM, compound concentration 1 uM, replicate 2
[9] = 12 h, 10 µM, compound concentration 10 uM, replicate 1
[10] = 12 h, 10 µM, compound concentration 10 uM, replicate 2
[11] = 24 h, 1 µM, compound concentration 1 uM, replicate 1
[12] = 24 h, 1 µM, compound concentration 1 uM, replicate 2
[13] = 24 h, 10 µM, compound concentration 10 uM, replicate 1
[14] = 24 h, 10 µM, compound concentration 10 uM, replicate 2

## CN(C)C/C=C/C(=O)Nc1cc2c(Nc3ccc(F)c(Cl)c3)ncnc2cc1O[C@H]1CCOC1.O=C(O)/C=C\C(=O)O.O=C(O)/C=C\C(=O)O [AFATINIB DIMALEATE]
Fibroblast; [1]
  Growth Rate: 0
Fibroblast; [2]
  Growth Rate: 1
Fibroblast; [3]
  Growth Rate: 0
Fibroblast; [4]
  Growth Rate: 0
Fibroblast; [5]
  Growth Rate: 0
Fibroblast; [6]
  Growth Rate: 0
U2OS; [7]
  Population Apoptotic (%): 56%
  Population Fragmented Nuclei (%): 4%
  Population Healthy Nuclei (%): 85%
  Population Hoechst High Intensity Objects (%): 3%
  Population Membrane Permeable-Phenotype (%): 20%
  Population Mitochondria Different-Phenotype (%): 8%
  Population Mitotic Cells (%): 43%
  Population Normal (%): 96%
  Population Pyknosed Nuclei (%): 10%
  Population Tubulin-Different-Phenotype (%): 18%
U2OS; [8]
  Population Apoptotic (%): 37%
  Population Fragmented Nuclei (%): 7%
  Population Healthy Nuclei (%): 86%
  Population Hoechst High Intensity Objects (%): 11%
  Population Membrane Permeable-Phenotype (%): 14%
  Population Mitochondria Different-Phenotype (%): 18%
  Population Mitotic Cells (%): 62%
  Population Normal (%): 88%
  Population Pyknosed Nuclei (%): 6%
  Population Tubulin-Different-Phenotype (%): 24%
U2OS; [9]
  Population Apoptotic (%): 62%
  Population Healthy Nuclei (%): 56%
  Population Hoechst High Intensity Objects (%): 2%
  Population Membrane Permeable-Phenotype (%): 25%
  Population Mitochondria Different-Phenotype (%): 37%
  Population Mitotic Cells (%): 37%
  Population Normal (%): 97%
  Population Pyknosed Nuclei (%): 26%
  Population Tubulin-Different-Phenotype (%): 89%
U2OS; [10]
  Population Apoptotic (%): 68%
  Population Fragmented Nuclei (%): 16%
  Population Healthy Nuclei (%): 47%
  Population Hoechst High Intensity Objects (%): 13%
  Population Membrane Permeable-Phenotype (%): 18%
  Population Mitochondria Different-Phenotype (%): 62%
  Population Mitotic Cells (%): 31%
  Population Normal (%): 86%
  Population Pyknosed Nuclei (%): 35%
  Population Tubulin-Different-Phenotype (%): 86%
U2OS; [11]
  Population Apoptotic (%): 72%
  Population Fragmented Nuclei (%): 6%
  Population Healthy Nuclei (%): 85%
  Population Hoechst High Intensity Objects (%): 1%
  Population Membrane Permeable-Phenotype (%): 16%
  Population Mitochondria Different-Phenotype (%): 10%
  Population Mitotic Cells (%): 27%
  Population Normal (%): 98%
  Population Pyknosed Nuclei (%): 8%
  Population Tubulin-Different-Phenotype (%): 20%
U2OS; [12]
  Population Apoptotic (%): 75%
  Population Fragmented Nuclei (%): 7%
  Population Healthy Nuclei (%): 87%
  Population Hoechst High Intensity Objects (%): 10%
  Population Membrane Permeable-Phenotype (%): 15%
  Population Mitochondria Different-Phenotype (%): 21%
  Population Mitotic Cells (%): 25%
  Population Normal (%): 89%
  Population Pyknosed Nuclei (%): 5%
  Population Tubulin-Different-Phenotype (%): 24%
U2OS; [13]
  Population Apoptotic (%): 81%
  Population Fragmented Nuclei (%): 10%
  Population Healthy Nuclei (%): 65%
  Population Membrane Permeable-Phenotype (%): 26%
  Population Mitochondria Different-Phenotype (%): 66%
  Population Mitotic Cells (%): 18%
  Population Pyknosed Nuclei (%): 24%
  Population Tubulin-Different-Phenotype (%): 49%
U2OS; [14]
  Population Apoptotic (%): 93%
  Population Fragmented Nuclei (%): 22%
  Population Healthy Nuclei (%): 41%
  Population Hoechst High Intensity Objects (%): 8%
  Population Membrane Permeable-Phenotype (%): 29%
  Population Mitochondria Different-Phenotype (%): 72%
  Population Mitotic Cells (%): 6%
  Population Normal (%): 91%
  Population Pyknosed Nuclei (%): 36%
  Population Tubulin-Different-Phenotype (%): 47%

## CCOc1cc(N2CCC(O)CC2)ccc1Nc1ncc2c(n1)N(C1CCCC1)CCC(=O)N2C
Fibroblast; [1]
  Growth Rate: 1
Fibroblast; [2]
  Growth Rate: 0
Fibroblast; [3]
  Growth Rate: 0
Fibroblast; 6 h, replicate number 2, timepoint 6 hours
  Growth Rate: 1
Fibroblast; [4]
  Growth Rate: 0
Fibroblast; 12 h, replicate number 2, timepoint 12 hours
  Growth Rate: 1
Fibroblast; [5]
  Growth Rate: 0
Fibroblast; [6]
  Growth Rate: 0
U2OS; [7]
  Population Apoptotic (%): 46%
  Population Fragmented Nuclei (%): 5%
  Population Healthy Nuclei (%): 86%
  Population Hoechst High Intensity Objects (%): 4%
  Population Membrane Permeable-Phenotype (%): 16%
  Population Mitochondria Different-Phenotype (%): 14%
  Population Mitotic Cells (%): 53%
  Population Normal (%): 95%
  Population Pyknosed Nuclei (%): 8%
  Population Tubulin-Different-Phenotype (%): 18%
U2OS; [8]
  Population Apoptotic (%): 50%
  Population Fragmented Nuclei (%): 8%
  Population Healthy Nuclei (%): 89%
  Population Hoechst High Intensity Objects (%): 7%
  Population Membrane Permeable-Phenotype (%): 18%
  Population Mitochondria Different-Phenotype (%): 16%
  Population Mitotic Cells (%): 50%
  Population Normal (%): 92%
  Population Pyknosed Nuclei (%): 2%
  Population Tubulin-Different-Phenotype (%): 17%
U2OS; [9]
  Population Apoptotic (%): 27%
  Population Fragmented Nuclei (%): 4%
  Population Healthy Nuclei (%): 89%
  Population Hoechst High Intensity Objects (%): 1%
  Population Membrane Permeable-Phenotype (%): 5%
  Population Mitochondria Different-Phenotype (%): 24%
  Population Mitotic Cells (%): 72%
  Population Normal (%): 98%
  Population Pyknosed Nuclei (%): 5%
  Population Tubulin-Different-Phenotype (%): 28%
U2OS; [10]
  Population Apoptotic (%): 33%
  Population Fragmented Nuclei (%): 7%
  Population Healthy Nuclei (%): 90%
  Population Hoechst High Intensity Objects (%): 8%
  Population Membrane Permeable-Phenotype (%): 7%
  Population Mitochondria Different-Phenotype (%): 33%
  Population Mitotic Cells (%): 66%
  Population Normal (%): 91%
  Population Pyknosed Nuclei (%): 2%
  Population Tubulin-Different-Phenotype (%): 27%
U2OS; [11]
  Population Fragmented Nuclei (%): 7%
  Population Healthy Nuclei (%): 87%
  Population Hoechst High Intensity Objects (%): 2%
  Population Membrane Permeable-Phenotype (%): 8%
  Population Mitochondria Different-Phenotype (%): 17%
  Population Normal (%): 97%
  Population Tubulin-Different-Phenotype (%): 18%
U2OS; [12]
  Population Apoptotic (%): 60%
  Population Fragmented Nuclei (%): 10%
  Population Healthy Nuclei (%): 85%
  Population Hoechst High Intensity Objects (%): 6%
  Population Membrane Permeable-Phenotype (%): 11%
  Population Mitochondria Different-Phenotype (%): 20%
  Population Mitotic Cells (%): 40%
  Population Normal (%): 93%
  Population Pyknosed Nuclei (%): 4%
  Population Tubulin-Different-Phenotype (%): 20%
U2OS; [13]
  Population Apoptotic (%): 44%
  Population Fragmented Nuclei (%): 3%
  Population Healthy Nuclei (%): 93%
  Population Hoechst High Intensity Objects (%): 1%
  Population Membrane Permeable-Phenotype (%): 5%
  Population Mitochondria Different-Phenotype (%): 22%
  Population Mitotic Cells (%): 55%
  Population Normal (%): 98%
  Population Pyknosed Nuclei (%): 3%
  Population Tubulin-Different-Phenotype (%): 24%
U2OS; [14]
  Population Apoptotic (%): 20%
  Population Fragmented Nuclei (%): 9%
  Population Healthy Nuclei (%): 87%
  Population Hoechst High Intensity Objects (%): 7%
  Population Membrane Permeable-Phenotype (%): 2%
  Population Mitochondria Different-Phenotype (%): 24%
  Population Mitotic Cells (%): 80%
  Population Normal (%): 92%
  Population Pyknosed Nuclei (%): 2%
  Population Tubulin-Different-Phenotype (%): 38%
